Assay outcomes: PubChem BioAssay, several laboratories
An excerpt weighted towards active compounds, which were near 1.9% of everything screened.
Rin1 Abl inh: blocks binding of human Rin1 to Abl | inhibition, % at 7.35 µM | TR-FRET Rin1/Abl binding, biochemical | AID 588664 | 360,000 tested, 0.4% active | P00519+Q13671; in the data active = inhibition above about 5%, passing the limit was not always enough
SR-BI DiI-HDL act: SR-BI HDL lipid transfer activation | CHO ldlA[mSR-BI] cells, DiI-HDL uptake fluorescence, 3 h; 100 = double the neutral-control signal | activation, % at 12.5 µM | 320,000 tested, 0.096% active;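 active = mean replicate activation of at least 60% and every replicate at or above 60%; inconclusive = mean or all-replicate condition met, but not both; inactive = mean below 60% and not all replicates reaching 60%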
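Material – SR-BI-overexpressing, LDLR-lacking CHO cells · Medium – BSA-supplemented, HEPES-buffered Ham's F12, pH 7.4 · Doses – single concentration · Times – compound with DiI-HDL co-incubation, 3 h at 37 °C · Measured by – bottom-read fluorescence, 550/595 nm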
GRK2 aptamer HTS: blocks RNA aptamer binding to human GRK2; AID 488847; 330,000 tested, 0.59% active; bead flow cytometry, FAM-aptamer displacement from GRK2; inhibition of aptamer binding, % at 10 µM;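 active = inhibition of aptamer binding above 40%, roughly 3 SD of noise, on plates passing a quality check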;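 note: median bead fluorescence of bound FAM aptamer so fluorescent compounds give negative values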
SR-BI DiI inh: inhibitors of mouse SR-BI mediated HDL lipid uptake | ldlA[mSR-BI] CHO cells, DiI-HDL uptake fluorescence, 3 h | inhibition, % at 12.5 µM | 320,000 tested, 0.96% active | AID 488896;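 active = mean replicate inhibition of at least 70% and a set share of replicates each scoring 70 or more; inconclusive = meets just one of the two criteria; inactive = fails both criteria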
A number is an active result; i = inactive; ? = inconclusive; nt = no result shown.

SMILES | Rin1 Abl inh | SR-BI DiI-HDL act | GRK2 aptamer HTS | SR-BI DiI inh
COc1ccc(NC(=O)N(C)C[C@@H]2OCc3cnnn3CCCC(=O)N([C@@H](C)CO)C[C@H]2C)cc1 | i | nt | nt | nt
Cc1nc(Cl)sc1C(=O)Nc1ccc(Cl)cc1 | i | i | i | i
CCOC(=O)c1cc(CC)sc1NC(=O)c1ccc2c(c1)OCCO2 | i | i | i | 71.1
O=C(CCOc1ccccc1)Nc1ccc(S(=O)(=O)Nc2ncccn2)cc1 | i | i | i | i
Cc1ccc2c(c1)c1c3n2CC(=C2C(=O)OC(C)(C)OC2=O)NC3CCC1 (centres undefined) | i | i | i | 78
COc1ccc(/C=N/Nc2ncccc2[N+](=O)[O-])c(OC)c1 | i | i | i | i
CC(=O)c1cccc(N=Nc2c(C)[nH]c3ccccc23)c1 | i | i | i | i
CCCS(=O)(=O)NC(=O)C1(C)CCN(C(=O)c2ccc(OC)cc2)C1 (centres undefined) | i | nt | nt | nt
CC(C)(C)OC(=O)N(Cc1ccccc1)Cc1ccccc1OCc1cccc(NC(=O)c2ccccc2)c1 | i | i | nt | i
COc1cc(NC(=O)c2cc3c(C)nc4ccccc4c3o2)cc(OC)c1OC | i | i | i | 73
Cc1cc(=O)oc2cc(OCc3cc4c(cc3Cl)OCO4)ccc12 | i | i | i | 83
COc1ccc(C(=O)NC(=S)Nc2cccc(S(=O)(=O)N3CCOCC3)c2)cc1 | i | i | i | i
FC(F)Oc1ccc(/C=N/c2c(-c3ccc(OC(F)F)cc3)nc3n2CCS3)cc1 | i | i | i | 74
O=C(COc1ccc(F)cc1Br)NCc1nnc2ccccn12 | i | i | i | i
O=C(NNC(=O)c1cc2ccccc2cc1O)c1cccs1 | i | i | i | 115
CCn1c(=O)c(C(=O)Nc2nc3ccccc3[nH]2)c(O)c2ccccc21 | i | i | 81.0 | i
CNC(=O)CSc1nnc(NC(=O)C2CC(=O)N(c3ccccc3OC)C2)s1 (centres undefined) | i | nt | i | i
COc1ccc(NC(=O)c2cc(-c3ccncc3)nc3ccc(Br)cc23)cc1OC | 8.8 | i | i | 83
C[C@@H](c1ccccc1)N1C[C@H]2CCCN2c2cc(Br)ccc2S1(=O)=O | i | i | 41 | i
COc1cc([N+](=O)[O-])ccc1N1C(=O)C2C3C=CC(C4CC34)C2C1=O (centres undefined) | i | i | i | i
CCOc1cc(C(=O)Nc2cc(C(=O)OC)ccc2C)ccc1OCC(=O)N1CCOCC1 | i | i | i | 73
Cc1ccc(-c2nnc(N3CCN(C(=O)COc4cccc(C)c4)CC3)c3ccccc23)cc1 | i | i | i | i
COc1c(F)cccc1C1=CC(=O)C[C@H](c2ccc(F)cc2)C1 | i | nt | nt | nt
Cc1ccc(S(=O)(=O)O/N=C2\CCCc3ccccc32)cc1 | i | i | i | i
Cc1cccc(NCC(=O)NNC(=S)Nc2ccccc2)c1 | i | i | i | i
SMILES | Rin1 Abl inh | SR-BI DiI-HDL act | GRK2 aptamer HTS | SR-BI DiI inh
COc1ccc(OCC(=O)Nc2ccc(N3CCN(C(=O)c4ccccc4C)CC3)cc2)cc1 | i | i | i | 77
CC12CCC(CC1O)C2C(=O)O (centres undefined) | i | nt | nt | nt
O=C(Nc1cc(Cl)cc2c1-c1ccc(Cl)cc1C2O)C(Cl)Cl (centres undefined) | i | i | nt | i
COc1ccc(N2C(=O)/C(=C/c3ccc([N+](=O)[O-])cc3)C=C2c2ccccc2)cc1 | i | i | i | 96.4
CC1(C)Cc2nc3sc4c(NCCO)ncnc4c3cc2CS1 | i | i | i | 79
COC(=O)[C@H]1C[C@@]2(O)CN(S(=O)(=O)c3ccc(C)cc3)C[C@@]2(OC(=O)NC2CC2)C[C@H]1C(=O)OC | i | nt | nt | nt
Cc1cccc(OCC(=O)N2CCN(c3nnc(-c4ccccc4)c4ccccc34)CC2)c1 | i | i | i | 80
CCOc1ccc(NC(=O)Nc2cc(OCC(F)(F)F)cc(OCC(F)(F)F)c2)cc1 | i | i | i | 75
O=C(NNc1nc2ccc(Cl)cc2s1)c1cc(-c2cccs2)nc2ccccc12 | i | i | i | 89
COc1ccc2cc(C(c3nnnn3C3CCCCC3)N3CCCCCC3)c3nnnn3c2c1 (centres undefined) | i | i | i | 80
CN(C)S(=O)(=O)c1cccc(NC(=O)CN2C(=O)NC(Cc3ccccc3)C2=O)c1 (centres undefined) | i | i | i | i
COc1ccccc1/C=N/NC(=O)c1cccc(NC(=O)c2ccccc2C)c1 | i | i | i | 75
COc1ccc(NC(=O)C2(C)Cc3c(-c4ccc(NC(C)=O)cc4)ccnc3O2)cc1OC (centres undefined) | i | nt | nt | nt
CCOC(=O)c1sc2nc(SC)nc(-c3ccc(Cl)cc3)c2c1N | i | i | i | 87
COc1ccc(C(=O)c2nccc3cc(OC)c(OC)cc23)cc1OC | 14 | i | i | i
O=C(Nc1sc2c(c1-c1nc3ccccc3[nH]1)CCCC2)C1CCCC1 | i | i | i | 89
CCCCCCOC(=O)CCc1c(C)nc(N)[nH]c1=O | i | i | i | i
COc1ccc(-n2nc(C(=O)NCC(=O)Nc3cc(Cl)c(OC)cc3OC)c3ccccc3c2=O)cc1 | i | i | i | 84
COc1cc([N+](=O)[O-])cc(/C=N/NC(=O)c2cncc(Br)c2)c1O | i | nt | i | nt
Cc1cc(C)c(NC(=O)CSc2nc3ccc(N4C(=O)c5ccccc5C4=O)cc3s2)c(C)c1 | i | i | i | 74
O=C(/C=C/c1cc([N+](=O)[O-])ccc1OC(F)F)Nc1cccc(OC(F)F)c1 | i | i | i | 75.0
CC(C)(C)OC(=O)N[C@H](C(=O)OC(C)(C)C)c1ccc2c(c1)OCO2 | i | i | i | i
CCOc1ccc(C(=O)Nc2nnc(NC(=S)Nc3ccccc3)s2)cc1 | i | i | i | 84.6
COc1ccc(N2CCN(C(=O)CN3c4cccc5cccc(c45)S3(=O)=O)CC2)cc1 | i | i | i | i
CN(CC(=O)NCCCN1CCOCC1)S(=O)(=O)c1ccc(Br)cc1 | i | i | i | 77.9
SMILES | Rin1 Abl inh | SR-BI DiI-HDL act | GRK2 aptamer HTS | SR-BI DiI inh
COCCNC(=O)C1(C)CCCN(C(=O)c2ccc(N(C)C)cc2)C1 (centres undefined) | i | nt | nt | nt
COc1ccc(C(=O)Nc2cccc(/C(C)=N/NC(=O)c3ccc([N+](=O)[O-])c(C)c3)c2)cc1OC | i | i | i | 86
Nc1nc(SCC(=O)N2N=C3/C(=C/c4ccco4)CCCC3C2c2ccco2)n[nH]1 (centres undefined) | i | nt | i | nt
CCCc1c(C(=O)Nc2ccc(F)cc2C)cnn1-c1ccccc1 | i | i | i | i
COc1ccc(-n2nc(C(=O)NCC(=O)Nc3cc(OC)ccc3OC)c3ccccc3c2=O)cc1 | i | nt | i | nt
O=C(N/N=C/c1ccc(OC(=O)c2ccccc2Cl)cc1)c1ccccn1 | i | i | i | i
CCN(CC)S(=O)(=O)c1cccc(C(=O)N/N=C/c2c(C)nn(-c3ccccc3)c2Cl)c1 | i | i | i | 73
O=C1c2cccc3cccc(c23)C(=O)C1(O)O | 14 | i | i | i
COc1ccc(-c2nc(CS(=O)(=O)CC(=O)NCCc3ccc(C)cc3)c(C)o2)cc1 | i | nt | i | 99
